Laboratory results reported in ChEMBL document CHEMBL1781933, “Neurosteroid analogues. 16. A new explanation for the lack of anesthetic effects of δ(16)-alphaxalone and identification of a δ(17(20)) analogue with potent anesthetic activity” (J Med Chem, 2011).
Calls of active or inactive are those of the source. The calls are words filed in the database; no cut-off is given here.

Experiments:
Oocyte [1] = test: Activity at rat GABA-A receptor alpha1beta2gamma2L expressed in Xenopus oocytes assessed as potentiation of GABA-induced chloride current at 1 uM by electrophysiological Method relative to control; assay type: cell-based
Procedure, shortened: (§1)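 Oocytes expressing rat α1β2γ2L GABA-A receptors were recorded whole-cell. Compound at 0.1, 1 or 10 µM was co-applied with 2 µM GABA. Response is the current ratio with/without compound. At least four different oocytes per concentration; mean ± SEM.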

Oocyte [2] = test: Activity at rat GABA-A receptor alpha1beta2gamma2L expressed in Xenopus oocytes assessed as potentiation of GABA-induced chloride current at 0.1 uM by electrophysiological Method relative to control; assay type: cell-based; procedure, shortened: as §1
Xenopus laevis [3] = test: Anesthetic effect on Xenopus laevis tadpole assessed as loss of righting reflex; assay type: functional, organism-based
Procedure, shortened: (§2)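 Xenopus tadpoles were exposed to steroid at five or more concentrations, with 10 or more animals per concentration. Loss of righting or swimming reflex was scored. EC50 and Hill coefficient were fitted from the dose–response curves; mean ± SEM.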

Xenopus laevis [4] = test: Anesthetic effect on Xenopus laevis tadpole assessed as loss of swimming reflex at 3 uM; assay type: functional, organism-based
Oocyte [5] = test: Activity at rat GABA-A receptor alpha1beta2gamma2L expressed in Xenopus oocytes assessed as increase in chloride current at 10 uM by electrophysiological Method relative to GABA; assay type: cell-based
Procedure, shortened: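 Direct gating measured without GABA. Current evoked by 10 µM steroid applied alone to oocytes expressing rat α1β2γ2L GABA-A receptors, expressed as a ratio to the current evoked by 2 µM GABA. Whole-cell recording. At least four oocytes per compound; mean ± SEM.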

Oocyte [6] = test: Activity at rat GABA-A receptor alpha1beta2gamma2L expressed in Xenopus oocytes assessed as potentiation of GABA-induced chloride current at 10 uM by electrophysiological Method relative to control; assay type: cell-based; procedure, shortened: as §1
Xenopus laevis [7] = test: Anesthetic effect on Xenopus laevis tadpole assessed as loss of swimming reflex at 10 uM; assay type: functional, organism-based
Xenopus laevis [8] = test: Anesthetic effect on Xenopus laevis tadpole assessed as loss of swimming reflex; assay type: functional, organism-based; procedure, shortened: as §2
Xenopus laevis [9] = test: Anesthetic effect on Xenopus laevis tadpole assessed as loss of swimming reflex at 30 uM; assay type: functional, organism-based
Mus musculus [10] = test: Anesthetic effect in mouse assessed as time taken for recovery of righting effect and walking at 16 mg/kg, iv; assay type: functional
Mus musculus [11] = test: Anesthetic effect in mouse assessed as loss of righting reflex at 8 mg/kg, iv; assay type: functional, organism-based; set-up: dose 8 mg/kg
Mus musculus [12] = test: Anesthetic effect in mouse assessed as immediate loss of righting reflex at 16 mg/kg, iv; assay type: functional, organism-based; set-up: dose 16 mg/kg
Mus musculus [13] = test: Anesthetic effect in mouse assessed as duration of loss of righting reflex at 16 mg/kg, iv; assay type: functional
Mus musculus [14] = test: Anesthetic effect in mouse assessed as duration of loss of righting reflex at 8 mg/kg, iv; assay type: functional

Question: C/C(C#N)=C1\CC[C@H]2[C@@H]3CC[C@H]4C[C@H](O)CC[C@]4(C)[C@H]3C(=O)C[C@]12C was tested. Which fold change (FC) (Oocyte [1]) did it give?
Answer: Its fold change (FC) is 1.52.

Question: What about the fold change (FC) (Oocyte [2]) of the same compound?
Answer: The fold change (FC) was 0.9.

Question: What about the EC50 (Xenopus laevis [3]) of the same compound?
Answer: Its EC50 is 2.71 µM.

Question: And the Activity (Xenopus laevis [4])?
Answer: Its Activity is “Active”.

Question: And the fold change (FC) (Oocyte [5])?
Answer: Its fold change (FC) is 0.04.

Question: What about the fold change (FC) (Oocyte [6]) of the same compound?
Answer: The fold change (FC) was 5.02.

Question: And the Activity (Xenopus laevis [7])?
Answer: Its Activity is “inactive”.

Question: And the EC50 (Xenopus laevis [8])?
Answer: Its EC50 is 5.48 µM.

Question: C[C@]12CC[C@@H](O)C[C@@H]1CC[C@@H]1[C@@H]2C(=O)C[C@]2(C)/C(=C/C#N)CC[C@@H]12 was tested. Which Activity (Xenopus laevis [9]) did it give?
Answer: The Activity was “inactive”.

Question: What about the EC50 (Xenopus laevis [3]) of the same compound?
Answer: The EC50 was 9.15 µM.

Question: What about the Activity (Xenopus laevis [7]) of the same compound?
Answer: Its Activity is “Active”.

Question: What about the EC50 (Xenopus laevis [8]) of the same compound?
Answer: The EC50 was 17.3 µM.

Question: How did the EC50 (Xenopus laevis [3]) turn out when C[C@]12CC[C@@H](O)C[C@@H]1CC[C@@H]1[C@@H]2C(=O)C[C@]2(C)C(C=O)=CC[C@@H]12 was run?
Answer: The EC50 was 3.22 µM.

Question: What about the Activity (Xenopus laevis [4]) of the same compound?
Answer: Its Activity is “Active”.

Question: And the Activity (Xenopus laevis [7])?
Answer: Its Activity is “inactive”.

Question: Which results are given for CC(=O)[C@H]1CC[C@H]2[C@@H]3CC[C@H]4C[C@H](O)CC[C@]4(C)[C@H]3C(=O)C[C@]12C [ALFAXALONE]?
Answer: Time (Mus musculus [10]): 1 min; Activity (Mus musculus [11]): inactive; Activity (Mus musculus [12]): Active; Time (Mus musculus [13]): 4 min

Question: Which fold change (FC) (Oocyte [1]) does the source give for C/C(C#N)=C1/CC[C@H]2[C@@H]3CC[C@H]4C[C@H](O)CC[C@]4(C)[C@H]3C(=O)C[C@]12C here?
Answer: The fold change (FC) was 0.86.

Question: What about the fold change (FC) (Oocyte [2]) of the same compound?
Answer: The fold change (FC) was 0.9.

Question: What about the EC50 (Xenopus laevis [3]) of the same compound?
Answer: The EC50 was 2.09 µM.

Question: And the Activity (Xenopus laevis [4])?
Answer: The Activity was “Active”.

Question: What about the fold change (FC) (Oocyte [5]) of the same compound?
Answer: Its fold change (FC) is 0.05.

Question: And the fold change (FC) (Oocyte [6])?
Answer: The fold change (FC) was 1.53.

Question: What about the Activity (Xenopus laevis [7]) of the same compound?
Answer: The Activity was “inactive”.

Question: What about the EC50 (Xenopus laevis [8]) of the same compound?
Answer: Its EC50 is 10 µM.

Question: With C[C@]12CC[C@@H](O)C[C@@H]1CC[C@@H]1[C@@H]2C(=O)C[C@]2(C)/C(=C\C#N)CC[C@@H]12 as the compound, how does the Time (Mus musculus [14]) read?
Answer: The Time was 1.5 min.

Question: And the Activity (Xenopus laevis [4])?
Answer: The Activity was “Active”.

Question: What about the Activity (Xenopus laevis [7]) of the same compound?
Answer: Its Activity is “inactive”.

Question: And the EC50 (Xenopus laevis [8])?
Answer: Its EC50 is 5.48 µM.

Question: What about the Time (Mus musculus [13]) of the same compound?
Answer: The Time was 4 min.

Question: Which results are given for C[C@]12CC[C@@H](O)C[C@@H]1CC[C@H]1[C@@H]3CC[C@H](CC#N)[C@@]3(C)CC(=O)[C@@H]12?
Answer: fold change (FC) (Oocyte [1]): 1.13; fold change (FC) (Oocyte [2]): 0.91; EC50 (Xenopus laevis [3]): 3.58 µM; Activity (Xenopus laevis [4]): Active; fold change (FC) (Oocyte [5]): 0.01; fold change (FC) (Oocyte [6]): 4.67; Activity (Xenopus laevis [7]): inactive

Question: Which results are given for C[C@]12CC[C@@H](O)C[C@@H]1CC[C@H]1[C@@H]3CC[C@H](C=O)[C@@]3(C)CC(=O)[C@@H]12?
Answer: EC50 (Xenopus laevis [3]): 3.98 µM; Activity (Xenopus laevis [4]): Active; Activity (Xenopus laevis [7]): inactive
